{"source": "ChEMBL document CHEMBL5653631", "about": "“A Potent and Selective ULK1 Inhibitor Suppresses Autophagy and Sensitizes Cancer Cells to Nutrient Stress” (iScience, 2018)", "key": {"[1]": {"biological_target": "T1, Serine/threonine-protein kinase 17B (Homo sapiens) (UniProt O94768)", "T1 sequence (whole entry)": "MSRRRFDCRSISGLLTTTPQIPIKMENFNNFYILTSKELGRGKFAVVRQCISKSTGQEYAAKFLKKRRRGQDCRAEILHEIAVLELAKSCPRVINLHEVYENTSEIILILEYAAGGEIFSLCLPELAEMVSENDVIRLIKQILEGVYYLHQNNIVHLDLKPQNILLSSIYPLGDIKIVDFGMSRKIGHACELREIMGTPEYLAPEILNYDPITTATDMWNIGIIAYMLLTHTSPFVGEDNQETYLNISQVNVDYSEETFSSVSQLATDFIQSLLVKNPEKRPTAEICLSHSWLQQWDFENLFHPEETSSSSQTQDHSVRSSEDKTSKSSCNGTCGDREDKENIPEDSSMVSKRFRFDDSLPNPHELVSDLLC", "experiment": "Inhibition of human recombinant DRAK2 at 40 nM in presence of ATP by radiometric assay relative to control"}, "[2]": {"biological_target": "Tyrosine-protein kinase ABL2 (Homo sapiens) (UniProt P42684)", "sequence (P42684 whole entry)": "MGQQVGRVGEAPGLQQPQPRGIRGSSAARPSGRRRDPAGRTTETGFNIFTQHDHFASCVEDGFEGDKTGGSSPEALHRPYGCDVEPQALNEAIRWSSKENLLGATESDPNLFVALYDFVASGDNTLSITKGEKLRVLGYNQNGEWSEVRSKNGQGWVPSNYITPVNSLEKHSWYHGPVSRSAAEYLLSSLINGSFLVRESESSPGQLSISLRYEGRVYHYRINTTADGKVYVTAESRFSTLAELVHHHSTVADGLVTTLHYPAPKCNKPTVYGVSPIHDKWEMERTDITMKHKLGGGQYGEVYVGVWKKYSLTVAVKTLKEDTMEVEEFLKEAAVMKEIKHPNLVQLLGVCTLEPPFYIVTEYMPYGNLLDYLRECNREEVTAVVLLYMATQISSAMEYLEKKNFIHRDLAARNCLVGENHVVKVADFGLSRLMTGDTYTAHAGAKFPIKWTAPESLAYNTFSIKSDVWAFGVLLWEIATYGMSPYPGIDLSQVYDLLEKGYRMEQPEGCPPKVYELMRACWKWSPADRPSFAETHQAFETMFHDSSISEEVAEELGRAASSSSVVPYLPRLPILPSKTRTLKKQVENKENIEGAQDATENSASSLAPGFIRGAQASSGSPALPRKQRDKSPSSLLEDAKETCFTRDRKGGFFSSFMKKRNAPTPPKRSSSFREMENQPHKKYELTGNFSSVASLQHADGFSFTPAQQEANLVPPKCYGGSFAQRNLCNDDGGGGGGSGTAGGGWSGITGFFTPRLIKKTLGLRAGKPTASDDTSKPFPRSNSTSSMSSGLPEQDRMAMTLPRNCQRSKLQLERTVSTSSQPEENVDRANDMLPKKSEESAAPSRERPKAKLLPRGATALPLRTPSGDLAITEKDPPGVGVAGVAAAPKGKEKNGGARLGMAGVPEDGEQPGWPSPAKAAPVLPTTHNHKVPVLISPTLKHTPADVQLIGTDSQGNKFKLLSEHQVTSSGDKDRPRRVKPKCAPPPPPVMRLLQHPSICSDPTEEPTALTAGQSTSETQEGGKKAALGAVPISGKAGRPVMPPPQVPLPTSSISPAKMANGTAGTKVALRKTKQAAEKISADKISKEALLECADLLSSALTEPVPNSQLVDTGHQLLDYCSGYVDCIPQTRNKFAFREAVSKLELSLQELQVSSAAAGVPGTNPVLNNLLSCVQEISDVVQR", "experiment": "Inhibition of human recombinant ABL2 at 40 nM related to control ULK1", "method_in_brief": "(§1)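 Radiometric activity assays in a panel of 327 human recombinant kinases, each run in duplicate at one inhibitor concentration. Activity remaining is expressed as percent of vehicle control, and percent inhibition is calculated as 100% minus percent activity remaining.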"}, "[3]": {"biological_target": "5'-AMP-activated protein kinase catalytic subunit alpha-2 (Homo sapiens) (UniProt P54646)", "sequence (P54646 whole entry, looked up)": "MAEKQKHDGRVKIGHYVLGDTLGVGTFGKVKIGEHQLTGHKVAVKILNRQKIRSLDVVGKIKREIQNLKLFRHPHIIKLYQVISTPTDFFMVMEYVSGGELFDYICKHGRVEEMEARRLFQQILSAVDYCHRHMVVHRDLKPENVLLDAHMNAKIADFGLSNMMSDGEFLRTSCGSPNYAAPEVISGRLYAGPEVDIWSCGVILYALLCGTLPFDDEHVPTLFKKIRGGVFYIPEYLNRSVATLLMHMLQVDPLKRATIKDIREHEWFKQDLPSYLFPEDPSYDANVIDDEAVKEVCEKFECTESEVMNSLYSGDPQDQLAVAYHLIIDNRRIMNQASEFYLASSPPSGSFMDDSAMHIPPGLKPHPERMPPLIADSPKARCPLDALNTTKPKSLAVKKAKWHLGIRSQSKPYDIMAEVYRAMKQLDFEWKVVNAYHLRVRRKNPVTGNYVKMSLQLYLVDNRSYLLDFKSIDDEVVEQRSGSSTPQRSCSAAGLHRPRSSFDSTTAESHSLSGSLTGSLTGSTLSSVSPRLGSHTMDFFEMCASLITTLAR", "experiment": "Inhibition of human recombinant AMPKa2 at 40 nM related to control ULK1", "method_in_brief": "as §1"}, "[4]": {"biological_target": "Phosphorylase b kinase gamma catalytic chain, skeletal muscle/heart isoform (Homo sapiens) (UniProt Q16816)", "sequence (Q16816 whole entry, looked up, canonical isoform)": "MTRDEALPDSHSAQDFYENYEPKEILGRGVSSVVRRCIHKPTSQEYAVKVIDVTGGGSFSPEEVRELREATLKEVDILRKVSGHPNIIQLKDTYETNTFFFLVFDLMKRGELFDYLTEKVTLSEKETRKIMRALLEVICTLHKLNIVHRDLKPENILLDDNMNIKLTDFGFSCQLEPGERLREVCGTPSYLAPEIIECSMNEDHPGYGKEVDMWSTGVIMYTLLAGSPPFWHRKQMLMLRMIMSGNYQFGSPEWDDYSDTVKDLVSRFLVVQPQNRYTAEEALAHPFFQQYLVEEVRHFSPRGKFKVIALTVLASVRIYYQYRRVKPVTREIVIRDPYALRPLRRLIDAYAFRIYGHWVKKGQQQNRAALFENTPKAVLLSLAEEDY", "experiment": "Inhibition of human recombinant PHKg1 at 40 nM related to control ULK1"}, "[5]": {"biological_target": "T2, Serine/threonine-protein kinase D3 (Homo sapiens) (UniProt O94806)", "T2 sequence (whole entry)": "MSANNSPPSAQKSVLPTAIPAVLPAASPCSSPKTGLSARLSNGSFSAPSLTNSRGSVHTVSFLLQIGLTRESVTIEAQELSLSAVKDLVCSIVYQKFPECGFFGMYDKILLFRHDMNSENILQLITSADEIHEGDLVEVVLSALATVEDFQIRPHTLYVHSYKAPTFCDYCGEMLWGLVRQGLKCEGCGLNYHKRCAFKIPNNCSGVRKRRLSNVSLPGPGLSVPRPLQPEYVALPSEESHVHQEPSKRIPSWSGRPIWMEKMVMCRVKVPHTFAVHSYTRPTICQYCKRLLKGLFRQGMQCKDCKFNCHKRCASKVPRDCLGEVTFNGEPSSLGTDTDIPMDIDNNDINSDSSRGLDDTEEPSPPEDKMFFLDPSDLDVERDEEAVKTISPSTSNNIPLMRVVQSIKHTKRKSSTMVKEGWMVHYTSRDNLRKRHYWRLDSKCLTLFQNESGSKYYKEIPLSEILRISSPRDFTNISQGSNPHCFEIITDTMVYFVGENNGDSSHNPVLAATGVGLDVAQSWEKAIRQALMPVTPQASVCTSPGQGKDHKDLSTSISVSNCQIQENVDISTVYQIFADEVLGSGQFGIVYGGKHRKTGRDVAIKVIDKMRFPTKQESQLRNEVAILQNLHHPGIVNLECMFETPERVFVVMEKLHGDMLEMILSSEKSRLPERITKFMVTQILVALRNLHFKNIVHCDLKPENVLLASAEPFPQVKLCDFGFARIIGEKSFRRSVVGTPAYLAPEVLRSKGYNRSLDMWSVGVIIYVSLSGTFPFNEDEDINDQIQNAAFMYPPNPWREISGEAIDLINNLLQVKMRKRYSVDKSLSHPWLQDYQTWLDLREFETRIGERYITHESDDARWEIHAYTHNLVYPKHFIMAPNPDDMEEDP", "experiment": "Inhibition of human recombinant PKD3 at 40 nM related to control ULK1"}, "[6]": {"biological_target": "Cyclin-dependent kinase 7 (Homo sapiens) (UniProt P50613)", "sequence (P50613 whole entry)": "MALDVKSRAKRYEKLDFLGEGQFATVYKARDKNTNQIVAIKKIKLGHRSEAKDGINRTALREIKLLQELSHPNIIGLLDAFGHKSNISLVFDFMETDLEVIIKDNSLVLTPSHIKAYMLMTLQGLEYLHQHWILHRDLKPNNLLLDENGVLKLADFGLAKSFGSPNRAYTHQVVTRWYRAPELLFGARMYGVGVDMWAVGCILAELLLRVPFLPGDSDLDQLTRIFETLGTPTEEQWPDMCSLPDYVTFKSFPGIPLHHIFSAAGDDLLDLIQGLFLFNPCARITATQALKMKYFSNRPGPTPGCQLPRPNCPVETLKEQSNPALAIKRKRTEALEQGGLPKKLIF", "experiment": "Inhibition of human recombinant CDK7 at 15 nM in presence of ATP by radiometric assay relative to control"}, "[7]": {"biological_target": "T3, Serine/threonine-protein kinase Sgk2 (Homo sapiens) (UniProt Q9HBY8)", "T3 sequence (whole entry)": "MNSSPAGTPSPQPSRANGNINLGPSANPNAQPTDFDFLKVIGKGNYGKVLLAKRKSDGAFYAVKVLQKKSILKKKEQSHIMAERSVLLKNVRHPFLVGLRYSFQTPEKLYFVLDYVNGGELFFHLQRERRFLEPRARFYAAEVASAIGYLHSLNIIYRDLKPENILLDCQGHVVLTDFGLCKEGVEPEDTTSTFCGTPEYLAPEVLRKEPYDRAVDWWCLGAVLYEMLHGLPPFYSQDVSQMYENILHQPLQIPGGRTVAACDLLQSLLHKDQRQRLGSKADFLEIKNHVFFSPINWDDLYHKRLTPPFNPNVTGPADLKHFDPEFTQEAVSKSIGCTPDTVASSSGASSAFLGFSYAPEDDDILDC", "experiment": "Inhibition of human recombinant SGK2 at 15 nM in presence of ATP by radiometric assay relative to control"}, "[8]": {"biological_target": "Phosphorylase b kinase gamma catalytic chain, skeletal muscle/heart isoform (Homo sapiens) (UniProt Q16816)", "experiment": "Inhibition of human recombinant PHKg1 at 15 nM related to control ULK1"}, "[9]": {"biological_target": "T4, Myotonin-protein kinase (Homo sapiens) (UniProt Q09013)", "T4 sequence (whole entry)": "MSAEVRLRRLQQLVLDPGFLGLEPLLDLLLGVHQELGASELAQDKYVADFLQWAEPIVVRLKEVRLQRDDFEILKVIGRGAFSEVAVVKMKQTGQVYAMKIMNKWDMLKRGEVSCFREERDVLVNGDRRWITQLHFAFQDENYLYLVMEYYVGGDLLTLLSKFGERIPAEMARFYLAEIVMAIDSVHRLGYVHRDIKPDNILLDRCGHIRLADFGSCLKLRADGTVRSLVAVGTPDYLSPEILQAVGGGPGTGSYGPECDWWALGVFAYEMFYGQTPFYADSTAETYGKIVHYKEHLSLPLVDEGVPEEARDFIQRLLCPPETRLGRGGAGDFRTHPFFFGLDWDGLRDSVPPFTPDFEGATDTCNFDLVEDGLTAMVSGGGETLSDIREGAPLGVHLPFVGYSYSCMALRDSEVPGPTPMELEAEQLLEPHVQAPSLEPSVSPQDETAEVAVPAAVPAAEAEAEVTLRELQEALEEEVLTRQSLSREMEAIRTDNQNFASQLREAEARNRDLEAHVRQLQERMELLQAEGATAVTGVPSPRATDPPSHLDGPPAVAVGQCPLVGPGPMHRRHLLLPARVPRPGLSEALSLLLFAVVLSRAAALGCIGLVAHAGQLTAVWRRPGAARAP", "experiment": "Inhibition of human recombinant DMPK1 at 500 nM in presence of ATP by radiometric assay relative to control"}, "[10]": {"biological_target": "Tyrosine-protein kinase ABL2 (Homo sapiens) (UniProt P42684)", "experiment": "Inhibition of human recombinant ABL2 at 500 nM related to control ULK1"}}}
{"smiles": "O=C(N[C@@H](C1CC1)C(F)(F)F)c1cc(-c2cnn3cc(-c4ccc(F)cc4)cnc23)cs1", "values": [{"measurement": "inhibition", "setting": "[1]", "value": 39, "unit": "%"}, {"measurement": "fold change (FC)", "setting": "[2]", "value": 0.1}, {"measurement": "fold change (FC)", "setting": "[3]", "value": 0.1}, {"measurement": "fold change (FC)", "setting": "[4]", "value": 0.16}, {"measurement": "fold change (FC)", "setting": "[5]", "value": 0.1}]}
{"smiles": "CC(C)[C@H](NC(=O)c1cc(-c2cnn3cc(-c4ccc(OCCN5CCCCC5)cc4)cnc23)cs1)C(F)(F)F", "values": [{"measurement": "inhibition", "setting": "[6]", "value": 16, "unit": "%"}, {"measurement": "inhibition", "setting": "[7]", "value": 0, "unit": "%"}, {"measurement": "fold change (FC)", "setting": "[8]", "value": 0.58}]}
{"smiles": "CNC(=O)c1ccccc1Oc1nc(Nc2cc(OC)c(OC)c(OC)c2)ncc1Br", "values": [{"measurement": "inhibition", "setting": "[9]", "value": 0, "unit": "%"}, {"measurement": "fold change (FC)", "setting": "[10]", "value": 0.28}]}
